≈ marks a conversion by molar mass, not a printed value. One block for each compound: values may come before it. Calls of active or inactive are those of the source. No cut-off for these calls is given here.
Columns and labels:
Staphylococcus aureus [1] = experiment: Antibacterial activity against methicillin-sensitive Staphylococcus aureus isolate 1 planktonic cells after 24 hrs by microdilution assay; format: functional; settings: isolate 1, 24 h
Summary of the method: (§1)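 Planktonic cells at 1 × 10^5 CFU/mL were exposed to compound, and A580 was read at 0 h and after 24 h at 37 °C with shaking. Controls were medium plus microbes, with 1% (v/v) DMSO where the solvent was used. Relative cell number was calculated against the control. Results were confirmed by subculture in fresh medium (48 h, 37 °C) and plating. Conjugate concentrations were expressed as parent-antibiotic equivalents.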

Staphylococcus aureus [2] = experiment: Antibacterial activity against methicillin-sensitive Staphylococcus aureus isolate 2 planktonic cells after 24 hrs by microdilution assay; format: functional; settings: isolate 2, 24 h; summary of the method: as §1
Staphylococcus aureus [3] = experiment: Antibacterial activity against methicillin-sensitive Staphylococcus aureus isolate 3 planktonic cells after 24 hrs by microdilution assay; format: functional; settings: isolate 3, 24 h; summary of the method: as §1
Staphylococcus aureus [4] = experiment: Antibacterial activity against methicillin-sensitive Staphylococcus aureus isolate 4 planktonic cells after 24 hrs by microdilution assay; format: functional; settings: isolate 4, 24 h; summary of the method: as §1
Staphylococcus aureus [5] = experiment: Antibacterial activity against methicillin-sensitive Staphylococcus aureus isolate 5 planktonic cells after 24 hrs by microdilution assay; format: functional; settings: isolate 5, 24 h; summary of the method: as §1
Staphylococcus aureus [6] = experiment: Antibacterial activity against methicillin-sensitive Staphylococcus aureus isolate 6 planktonic cells after 24 hrs by microdilution assay; format: functional; settings: isolate 6, 24 h; summary of the method: as §1
Staphylococcus aureus [7] = experiment: Antibacterial activity against methicillin-sensitive Staphylococcus aureus ATCC 6538 planktonic cells after 24 hrs by microdilution assay; format: functional; settings: ATCC 6538, 24 h; summary of the method: as §1
Staphylococcus aureus [8] = experiment: Antibacterial activity against methicillin-resistant Staphylococcus aureus MR4-CIPS planktonic cells after 24 hrs by microdilution assay; format: functional
Summary of the method: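 Broth microdilution: 100 µL of 1 × 10^5 CFU/mL inoculum with graded compound concentrations, read at 580 nm before and after 24 h at 37 °C with shaking to prevent biofilm formation. Relative cell number is taken against medium + microbes controls, with 1% DMSO in the ciprofloxacin control. Growth is confirmed by 48 h subculture in fresh medium and by plating. MIC is expressed as parent-antibiotic equivalents.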

Staphylococcus aureus [9] = experiment: Antibacterial activity against methicillin-sensitive Staphylococcus aureus isolate 1 planktonic cells at 5 mg after 24 hrs by disc diffusion test; set-up: dose or concentration left out as unconfirmed; settings: isolate 1, 24 h, read-out: DIZ
Staphylococcus aureus [10] = experiment: Antibacterial activity against methicillin-sensitive Staphylococcus aureus isolate 2 planktonic cells at 5 mg after 24 hrs by disc diffusion test; set-up: dose or concentration left out as unconfirmed; settings: isolate 2, 24 h, read-out: DIZ
Staphylococcus aureus [11] = experiment: Antibacterial activity against methicillin-sensitive Staphylococcus aureus isolate 3 planktonic cells at 5 mg after 24 hrs by disc diffusion test; set-up: dose or concentration left out as unconfirmed; settings: isolate 3, 24 h, read-out: DIZ
Staphylococcus aureus [12] = experiment: Antibacterial activity against methicillin-sensitive Staphylococcus aureus isolate 4 planktonic cells at 5 mg after 24 hrs by disc diffusion test; set-up: dose or concentration left out as unconfirmed; settings: isolate 4, 24 h, read-out: DIZ
Staphylococcus aureus [13] = experiment: Antibacterial activity against methicillin-sensitive Staphylococcus aureus isolate 5 planktonic cells at 5 mg after 24 hrs by disc diffusion test; set-up: dose or concentration left out as unconfirmed; settings: isolate 5, 24 h, read-out: DIZ
Staphylococcus aureus [14] = experiment: Antibacterial activity against methicillin-sensitive Staphylococcus aureus isolate 6 planktonic cells at 5 mg after 24 hrs by disc diffusion test; set-up: dose or concentration left out as unconfirmed; settings: isolate 6, 24 h, read-out: DIZ
Staphylococcus aureus [15] = experiment: Antibacterial activity against methicillin-resistant Staphylococcus aureus MR4-CIPS planktonic cells at 5 mg after 24 hrs by disc diffusion test; set-up: dose or concentration left out as unconfirmed; settings: read-out: DIZ
Staphylococcus aureus [16] = experiment: Bactericidal activity against Staphylococcus aureus ATCC 6538 biofilm using hydroxyapatite as substrate assessed as reduction in colony forming units after 24 hrs; format: functional
Summary of the method: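 Biofilms were started from a 1 McFarland suspension, allowed to adhere 4 h at 37 °C on HA discs or polystyrene well bottoms, then rinsed. They were exposed 24 h at 37 °C to TSB containing 0.24–125 mg/L compound. Cells were detached in 0.5% saponin by 1 min vortexing, serially diluted and plated on Columbia (S. aureus) or MacConkey (P. aeruginosa) agar, 37 °C, 24 h. Read-out was mean CFU/mm² ± SEM; HA area was measured by X-ray tomography.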

Pseudomonas aeruginosa = experiment: Bactericidal activity against Pseudomonas aeruginosa ATCC 15442 biofilm using hydroxyapatite as substrate assessed as reduction in colony forming units at 8 ug/ml at pH 4.8 to 7.4 after 24 hrs; format: functional
Staphylococcus aureus [17] = experiment: Antibiofilm activity against Staphylococcus aureus ATCC 6538 assessed as CFU counts at 100 ug/mL pretreated with HA for 24 hrs followed by organism inoculation measured after 24 hrs (reference value: 8.1 x 10^10CFU); format: functional
Summary of the method: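 HA discs were soaked 24 h at 37 °C in 2 mL compound solution, with DMSO or phosphate-buffer controls, then rinsed 3× with sterile water. Discs were inoculated with 2 mL of 0.5 McFarland S. aureus ATCC 6538 for biofilm formation. Biofilm CFU were counted after 24 h growth.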

Staphylococcus aureus [18] = experiment: Antibiofilm activity against Staphylococcus aureus ATCC 6538 assessed as CFU counts at 200 ug/mL pretreated with HA for 24 hrs followed by organism inoculation measured after 24 hrs (reference value: 8.1 x 10^10CFU); format: functional
Staphylococcus aureus [19] = experiment: Antibiofilm activity against Staphylococcus aureus ATCC 6538 assessed as CFU counts at 400 ug/mL pretreated with HA for 24 hrs followed by organism inoculation measured after 24 hrs (reference value: 8.1 x 10^10CFU); format: functional
[20] = system: Aggregatibacter actinomycetemcomitans; experiment: Antibiofilm activity against Aggregatibacter actinomycetemcomitans D7S-1 serotype A at 5 mg after 24 hrs by disc diffusion assay; format: functional; settings: read-out: DIZ
[21] = system: Aggregatibacter actinomycetemcomitans; experiment: Antibiofilm activity against Aggregatibacter actinomycetemcomitans D7S-1 serotype A after 24 hrs by microdilution assay; format: functional
[22] = system: Aggregatibacter actinomycetemcomitans; experiment: Antibiofilm activity against Aggregatibacter actinomycetemcomitans infected in jawbone peri-implant osteomyelitis Sprague-Dawley rat model assessed as bacterial count in bone per gram at 10 mg/kg, ip administered 3 times per week measured after 1 week post pharmacotherapy relative to control; format: functional
Summary of the method: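 Rats carried two titanium implants each, preinoculated with A. actinomycetemcomitans D7S-1 biofilm (10^9 CFU), placed bilaterally in palatal bone. One week after surgery, randomized groups received i.p. doses in sterile saline; the negative control was endotoxin-free saline. One week after treatment, 1 cm² peri-implant tissue and bone were homogenized in 0.5% saponin, serially diluted 10-fold and spread-plated on modified TSB (37 °C, 5% CO2, 48 h). Read-out was CFU/g and mean log10 reduction; analysts were blinded.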

Staphylococcus aureus [23] = experiment: microbe, parasite or virus in culture; set-up: dose or concentration left out as unconfirmed; settings: ATCC 6538, 24 h, read-out: DIZ
Staphylococcus aureus [24] = experiment: Antibiofilm activity against Staphylococcus aureus ATCC 6538 assessed as reduction in bacterial adherence to HA at 15.6 to 250 ug/ml pretreated with HA for 24 hrs followed by organism inoculation measured after 24 hrs; format: functional
Summary of the method: (§2)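 HA spherules (final 10 mg/mL) in TSB were preincubated 24 h at 37 °C with shaking with compound (final 0.12–250 mg/L), then pelleted and the supernatant discarded. They were inoculated with 1 mL S. aureus at 10^5 CFU/mL. A580 was read at 0 and 24 h (37 °C, shaking) against controls without spherules and spherules without compound; spherules were also plated for CFU.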

Staphylococcus aureus [25] = experiment: Antibiofilm activity against Staphylococcus aureus ATCC 6538 assessed as reduction in bacterial adherence to HA at 0.24 to 7.8 ug/ml pretreated with HA for 24 hrs followed by organism inoculation measured after 24 hrs; format: functional; summary of the method: as §2
Staphylococcus aureus [26] = experiment: Bactericidal activity against Staphylococcus aureus ATCC 6538 biofilm using hydroxyapatite as substrate assessed as reduction in colony forming units at 0.24 to 250 ug/ml after 24 hrs; format: functional

Compound: O=C(O)c1cn(C2CC2)c2cc(N3CCNCC3)c(F)cc2c1=O [CIPROFLOXACIN]
- MIC (Staphylococcus aureus [1]): 1 µg/mL (≈ 3.02 µM)
- MIC (Staphylococcus aureus [2]): 0.25 µg/mL (≈ 0.754 µM)
- MIC (Staphylococcus aureus [3]): 0.25 µg/mL (≈ 0.754 µM)
- MIC (Staphylococcus aureus [4]): 1 µg/mL (≈ 3.02 µM)
- MIC (Staphylococcus aureus [5]): 0.5 µg/mL (≈ 1.51 µM)
- MIC (Staphylococcus aureus [6]): 1 µg/mL (≈ 3.02 µM)
- MIC (Staphylococcus aureus [7]): 1 µg/mL (≈ 3.02 µM)
- MIC (Staphylococcus aureus [8]): 1 µg/mL (≈ 3.02 µM)
- zone of inhibition (Staphylococcus aureus [9]): 25 to 40 mm
- zone of inhibition (Staphylococcus aureus [10]): 25 to 40 mm
- zone of inhibition (Staphylococcus aureus [11]): 25 to 40 mm
- zone of inhibition (Staphylococcus aureus [12]): 25 to 40 mm
- zone of inhibition (Staphylococcus aureus [13]): 25 to 40 mm
- zone of inhibition (Staphylococcus aureus [14]): 25 to 40 mm
- zone of inhibition (Staphylococcus aureus [15]): 25 to 40 mm
- MBIC90 (Staphylococcus aureus [16]): 8 µg/mL
- Activity (Pseudomonas aeruginosa): inactive
- Activity (Staphylococcus aureus [17]): Active
- Activity (Staphylococcus aureus [18]): Active
- Activity (Staphylococcus aureus [19]): Active
- zone of inhibition at 5000 µg/disc [20]: > 40 mm
- MIC90 [21]: 2 µg/mL (≈ 6.04 µM)
- Activity [22]: 90%
- zone of inhibition (Staphylococcus aureus [23]): 25 to 40 mm

- MIC (Staphylococcus aureus [1]): 31.2 µg/mL (≈ 50 µM)
- MIC (Staphylococcus aureus [2]): 31.2 µg/mL (≈ 50 µM)
- MIC (Staphylococcus aureus [3]): 15.6 µg/mL (≈ 25 µM)
- MIC (Staphylococcus aureus [4]): 62.5 µg/mL (≈ 100 µM)
- MIC (Staphylococcus aureus [5]): 7.8 µg/mL (≈ 12.5 µM)
- MIC (Staphylococcus aureus [6]): 15.6 µg/mL (≈ 25 µM)
- MIC (Staphylococcus aureus [7]): 62.5 µg/mL (≈ 100 µM)
Compound: O=C(O)c1cn(C2CC2)c2cc(N3CCN(C(=O)c4ccc(CC(P(=O)(O)O)P(=O)(O)O)cc4)CC3)c(F)cc2c1=O
- Activity (Staphylococcus aureus [24]): inactive
- Activity (Staphylococcus aureus [25]): inactive
- Activity (Staphylococcus aureus [26]): inactive

Reference: ChEMBL document CHEMBL4014261, “Design, Synthesis, and Antimicrobial Evaluation of a Novel Bone-Targeting Bisphosphonate-Ciprofloxacin Conjugate for the Treatment of Osteomyelitis Biofilms” (J Med Chem, 2017)
